Measurements: ChEMBL document CHEMBL3580601, “Discovery of a Potent Parenterally Administered Factor XIa Inhibitor with Hydroxyquinolin-2(1H)-one as the P2' Moiety” (ACS Med Chem Lett, 2015)
Converted amounts (≈) assume the structure as drawn. The source made the active and inactive calls. The calls are words filed in the database; no cut-off is given here.

Legend:
Plasma [1] = assay: Anticoagulant activity in healthy human plasma assessed as concentration required to cause two fold prolongation of activated partial thromboplastin time; assay type: functional
Coagulation factor XI [2] = target: T1, Coagulation factor XI (Homo sapiens, UniProt P03951); assay: Inhibition of human coagulation factor 11a using p-nitroaniline as substrate assessed as substrate hydrolysis by spectrophotometry
In short: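 Human enzyme Ki, averaged over multiple determinations (n = 2).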

[3] = Half life in human liver microsomes; assay type: ADME
[4] = Solubility in 50 mM pH 6.5 phosphate buffer using amorphous form of compound; assay type: physicochemical
Oryctolagus cuniculus [5] = assay: Antithrombotic activity in iv dosed rabbit model of electrically induced carotid arterial thrombosis assessed as increase in integrated blood flow of the injured artery; assay type: functional, organism-based
Oryctolagus cuniculus [6] = assay: Antithrombotic activity in iv dosed rabbit model of electrically induced carotid arterial thrombosis assessed as reduction in thrombus formation; assay type: functional, organism-based
Plasma [7] = assay: Anticoagulant activity in rabbit plasma assessed as prolongation of prothrombin time at 100 uM; assay type: functional, cell-free; conditions: Oryctolagus cuniculus
Plasma [8] = assay: Anticoagulant activity in rabbit plasma assessed as prolongation of thrombin time at 100 uM; assay type: functional, cell-free; conditions: Oryctolagus cuniculus
[9] = Half life in rat at 1 mg/kg, iv; assay type: ADME, organism-based; conditions: in vivo
[10] = Unbound fraction in rat plasma; assay type: ADME, cell-free
[11] = Inhibition of rabbit coagulation factor 11a using p-nitroaniline as substrate assessed as substrate hydrolysis at 37 degC by spectrophotometry; parameters: species or system Oryctolagus cuniculus
Plasma kallikrein = Plasma kallikrein (Homo sapiens, UniProt P03952); assay: Inhibition of plasma kallikrein (unknown origin)
In short: (§1)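 Ki against each human enzyme, averaged from duplicate IC50 determinations.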

[12] = target: Urokinase-type plasminogen activator (Homo sapiens, UniProt P00749); assay: Inhibition of urokinase (unknown origin); in short: as §1
Oryctolagus cuniculus [13] = organism: Oryctolagus cuniculus; assay: Toxicity in rabbit cuticle bleeding time model assessed as prologation of bleeding time at 100 uM; assay type: organism-based; conditions: in vivo
Coagulation factor VII = target: T2, Coagulation factor VII (Homo sapiens, UniProt P08709); assay: Inhibition of coagulation factor 7a (unknown origin); in short: as §1
T2 sequence (P08709 whole entry): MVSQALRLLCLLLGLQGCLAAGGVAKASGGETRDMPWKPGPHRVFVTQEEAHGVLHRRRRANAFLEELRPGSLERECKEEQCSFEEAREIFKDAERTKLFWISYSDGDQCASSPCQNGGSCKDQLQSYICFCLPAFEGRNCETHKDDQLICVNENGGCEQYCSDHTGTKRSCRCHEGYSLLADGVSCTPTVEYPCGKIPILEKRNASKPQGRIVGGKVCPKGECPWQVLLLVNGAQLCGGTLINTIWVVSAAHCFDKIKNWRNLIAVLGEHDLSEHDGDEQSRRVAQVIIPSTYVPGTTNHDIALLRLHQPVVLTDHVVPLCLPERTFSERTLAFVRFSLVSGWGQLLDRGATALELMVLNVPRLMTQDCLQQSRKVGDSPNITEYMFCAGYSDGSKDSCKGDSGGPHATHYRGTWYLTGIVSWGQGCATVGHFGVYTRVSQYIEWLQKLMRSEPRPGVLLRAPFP

Plasma [14] = assay: Anticoagulant activity in rabbit plasma assessed as prolongation of activated partial thromboplastin time at 100 uM; assay type: functional, Oryctolagus cuniculus
Plasma [15] = assay: Anticoagulant activity in rat plasma assessed as concentration required to cause 1.5 fold prolongation of activated partial thromboplastin time
Plasma [16] = assay: Anticoagulant activity in cynomolgus monkey plasma assessed as concentration required to cause 1.5 fold prolongation of activated partial thromboplastin time
Coagulation factor XII = target: T3, Coagulation factor XII (Homo sapiens, UniProt P00748); assay: Inhibition of coagulation factor 12a (unknown origin); in short: as §1
T3 sequence (P00748 whole entry): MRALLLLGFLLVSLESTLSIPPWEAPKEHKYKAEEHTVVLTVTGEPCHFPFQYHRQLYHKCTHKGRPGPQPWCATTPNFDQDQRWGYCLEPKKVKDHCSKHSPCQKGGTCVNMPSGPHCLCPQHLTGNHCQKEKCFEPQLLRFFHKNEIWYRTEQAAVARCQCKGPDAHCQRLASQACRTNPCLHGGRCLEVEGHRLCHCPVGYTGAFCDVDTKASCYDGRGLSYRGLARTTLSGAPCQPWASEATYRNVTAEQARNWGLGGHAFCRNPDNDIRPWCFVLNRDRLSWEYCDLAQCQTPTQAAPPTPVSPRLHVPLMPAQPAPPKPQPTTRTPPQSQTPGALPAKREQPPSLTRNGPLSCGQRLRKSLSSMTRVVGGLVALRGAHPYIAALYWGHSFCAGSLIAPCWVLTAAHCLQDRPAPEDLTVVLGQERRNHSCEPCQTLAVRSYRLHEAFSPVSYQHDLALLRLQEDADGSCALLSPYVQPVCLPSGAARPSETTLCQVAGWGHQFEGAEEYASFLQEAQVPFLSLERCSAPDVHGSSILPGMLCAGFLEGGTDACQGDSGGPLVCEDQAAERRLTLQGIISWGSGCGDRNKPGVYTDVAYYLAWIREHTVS

Coagulation factor XI [17] = target: T1, Coagulation factor XI; assay: Inhibition of human coagulation factor 11a using p-nitroaniline as substrate assessed as substrate hydrolysis at 37 degC by spectrophotometry
Coagulation factor IX = Coagulation factor IX (Homo sapiens, UniProt P00740); assay: Inhibition of coagulation factor 9a (unknown origin); in short: as §1
Prothrombin = Prothrombin (Homo sapiens, UniProt P00734); assay: Inhibition of thrombin (unknown origin); in short: as §1
[18] = Unbound fraction in rabbit plasma; assay type: ADME, cell-free, Oryctolagus cuniculus
[19] = Unbound fraction in human plasma; assay type: ADME, cell-free
[20] = Inhibition of chymotrypsin (unknown origin); parameters: species or system Homo sapiens; in short: as §1
Kallikrein-1 = Kallikrein-1 (Homo sapiens, UniProt P06870); assay: Inhibition of tissue kallikrein (unknown origin); in short: as §1
Plasma [21] = assay: Anticoagulant activity in dog plasma assessed as concentration required to cause 1.5 fold prolongation of activated partial thromboplastin time
Plasma [22] = assay: Anticoagulant activity in rabbit plasma assessed as concentration required to cause 1.5 fold prolongation of activated partial thromboplastin time
[23] = Unbound fraction in dog plasma; assay type: ADME, cell-free, Canis lupus familiaris
Coagulation factor X = Coagulation factor X (Homo sapiens, UniProt P00742); assay: Inhibition of coagulation factor 10a (unknown origin); in short: as §1
[24] = Unbound fraction in cynomolgus monkey plasma; assay type: ADME, cell-free, Macaca fascicularis
[25] = target: Vitamin K-dependent protein C (Homo sapiens, UniProt P04070); assay: Inhibition of APC (unknown origin); in short: as §1
Trypsin = Trypsin (Homo sapiens, UniProt P07477+P07478+P35030); assay: Inhibition of trypsin (unknown origin); assay type: protein assay; in short: as §1
[26] = target: Tissue-type plasminogen activator (Homo sapiens, UniProt P00750); assay: Inhibition of tPA (unknown origin); in short: as §1
[27] = Half life in cynomolgus monkey at 1 mg/kg, iv; assay type: ADME, organism-based, Macaca fascicularis; conditions: in vivo
[28] = Half life in rabbit at 1 mg/kg, iv; assay type: ADME, organism-based, Oryctolagus cuniculus; conditions: in vivo
In short: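 Rabbits given a single IV dose of 1 mg/kg of the HCl salt in 10% DMAc/90% D5W (5% dextrose in water), with half-life taken from the plasma PK profile.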

[29] = Half life in dog at 1 mg/kg, iv; assay type: ADME, organism-based, Canis lupus familiaris; conditions: in vivo
In short: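 Dogs dosed IV at 1 mg/kg with the HCl salt in 10% DMAc/10% ethanol/10% propylene glycol/70% water, with half-life from the pharmacokinetic profile.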

T1 sequence (P03951 19-387 limits assumed): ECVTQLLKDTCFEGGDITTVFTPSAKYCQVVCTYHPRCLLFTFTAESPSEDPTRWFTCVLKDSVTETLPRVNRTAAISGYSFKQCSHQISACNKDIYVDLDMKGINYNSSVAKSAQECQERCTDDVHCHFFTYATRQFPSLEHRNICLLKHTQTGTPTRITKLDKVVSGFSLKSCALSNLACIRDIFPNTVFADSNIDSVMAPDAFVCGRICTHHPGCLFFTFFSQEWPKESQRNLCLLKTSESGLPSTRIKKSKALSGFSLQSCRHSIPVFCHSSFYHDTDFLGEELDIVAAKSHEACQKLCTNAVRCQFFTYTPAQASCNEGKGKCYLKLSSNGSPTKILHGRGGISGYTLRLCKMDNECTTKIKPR
T1 sequence (P03951 388-625 limits assumed): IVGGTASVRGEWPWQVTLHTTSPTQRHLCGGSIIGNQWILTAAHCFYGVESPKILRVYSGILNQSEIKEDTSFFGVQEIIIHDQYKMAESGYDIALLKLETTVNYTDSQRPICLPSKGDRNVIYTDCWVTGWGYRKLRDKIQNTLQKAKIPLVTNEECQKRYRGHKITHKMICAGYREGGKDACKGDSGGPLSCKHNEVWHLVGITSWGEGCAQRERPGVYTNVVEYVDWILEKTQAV
Tissue-type plasminogen activator, sequence (P00750 whole entry): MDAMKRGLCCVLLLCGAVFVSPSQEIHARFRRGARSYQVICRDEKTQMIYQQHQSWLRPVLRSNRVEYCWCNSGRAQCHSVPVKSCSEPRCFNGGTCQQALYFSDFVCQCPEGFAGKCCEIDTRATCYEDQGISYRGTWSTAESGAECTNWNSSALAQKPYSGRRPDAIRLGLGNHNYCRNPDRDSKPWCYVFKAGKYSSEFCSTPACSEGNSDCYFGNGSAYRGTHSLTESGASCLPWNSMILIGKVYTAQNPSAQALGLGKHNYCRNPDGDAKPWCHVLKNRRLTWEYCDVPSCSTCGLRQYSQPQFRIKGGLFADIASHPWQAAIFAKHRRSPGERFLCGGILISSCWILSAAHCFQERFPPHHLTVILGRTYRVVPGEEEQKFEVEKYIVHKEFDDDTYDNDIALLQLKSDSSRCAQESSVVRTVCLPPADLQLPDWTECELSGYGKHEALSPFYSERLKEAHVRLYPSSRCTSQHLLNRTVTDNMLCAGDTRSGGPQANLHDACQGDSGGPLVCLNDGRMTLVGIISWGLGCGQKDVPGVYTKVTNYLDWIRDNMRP
Plasma kallikrein, sequence (P03952 20-390 limits assumed): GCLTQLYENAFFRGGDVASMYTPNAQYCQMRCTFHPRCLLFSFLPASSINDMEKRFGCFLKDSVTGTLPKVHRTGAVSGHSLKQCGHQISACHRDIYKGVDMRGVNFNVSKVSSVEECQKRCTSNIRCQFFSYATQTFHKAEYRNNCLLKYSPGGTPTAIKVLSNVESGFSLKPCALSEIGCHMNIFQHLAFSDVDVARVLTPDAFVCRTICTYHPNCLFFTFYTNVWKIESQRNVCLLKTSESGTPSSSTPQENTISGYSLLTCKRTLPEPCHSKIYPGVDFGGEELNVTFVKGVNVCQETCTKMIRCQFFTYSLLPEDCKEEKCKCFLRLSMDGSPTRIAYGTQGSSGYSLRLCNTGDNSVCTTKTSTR
Plasma kallikrein, sequence (P03952 391-638 limits assumed): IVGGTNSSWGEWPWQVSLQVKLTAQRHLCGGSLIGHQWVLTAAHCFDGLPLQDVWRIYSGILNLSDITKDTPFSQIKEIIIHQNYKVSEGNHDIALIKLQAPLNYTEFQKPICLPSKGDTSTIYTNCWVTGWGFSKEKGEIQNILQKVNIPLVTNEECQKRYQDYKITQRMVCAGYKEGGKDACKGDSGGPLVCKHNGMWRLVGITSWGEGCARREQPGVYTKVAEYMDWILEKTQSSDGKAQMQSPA
Vitamin K-dependent protein C, sequence (P04070 43-197 limits assumed): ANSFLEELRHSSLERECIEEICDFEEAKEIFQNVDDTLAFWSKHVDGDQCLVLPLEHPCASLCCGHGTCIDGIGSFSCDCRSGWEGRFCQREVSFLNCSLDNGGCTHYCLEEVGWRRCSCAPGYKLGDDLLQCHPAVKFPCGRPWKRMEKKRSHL
Vitamin K-dependent protein C, sequence (P04070 212-461 limits assumed): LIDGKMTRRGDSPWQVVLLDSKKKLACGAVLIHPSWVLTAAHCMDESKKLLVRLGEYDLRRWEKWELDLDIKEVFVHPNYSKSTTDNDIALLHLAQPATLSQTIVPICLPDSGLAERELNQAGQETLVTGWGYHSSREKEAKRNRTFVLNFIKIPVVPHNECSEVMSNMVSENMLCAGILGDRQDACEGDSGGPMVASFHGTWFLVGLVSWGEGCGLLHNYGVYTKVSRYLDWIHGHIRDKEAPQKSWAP
Coagulation factor X, sequence (P00742 41-179 limits assumed): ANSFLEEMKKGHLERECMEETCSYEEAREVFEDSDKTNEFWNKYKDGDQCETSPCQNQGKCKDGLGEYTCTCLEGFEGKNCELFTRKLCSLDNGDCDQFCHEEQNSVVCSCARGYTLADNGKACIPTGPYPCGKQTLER
Coagulation factor X, sequence (P00742 235-488 limits assumed): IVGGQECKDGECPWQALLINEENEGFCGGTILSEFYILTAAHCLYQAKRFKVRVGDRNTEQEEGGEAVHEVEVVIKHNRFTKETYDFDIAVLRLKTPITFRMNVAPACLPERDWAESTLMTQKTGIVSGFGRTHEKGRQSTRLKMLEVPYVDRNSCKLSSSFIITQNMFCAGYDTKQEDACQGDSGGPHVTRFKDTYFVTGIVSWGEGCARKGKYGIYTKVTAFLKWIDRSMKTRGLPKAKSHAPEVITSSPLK
Coagulation factor IX, sequence (P00740 47-191 limits assumed): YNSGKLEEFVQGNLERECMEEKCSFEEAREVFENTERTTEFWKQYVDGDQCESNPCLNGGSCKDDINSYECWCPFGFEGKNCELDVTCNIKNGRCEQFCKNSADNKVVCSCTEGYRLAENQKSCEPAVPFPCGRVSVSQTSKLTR
Coagulation factor IX, sequence (P00740 227-461 limits assumed): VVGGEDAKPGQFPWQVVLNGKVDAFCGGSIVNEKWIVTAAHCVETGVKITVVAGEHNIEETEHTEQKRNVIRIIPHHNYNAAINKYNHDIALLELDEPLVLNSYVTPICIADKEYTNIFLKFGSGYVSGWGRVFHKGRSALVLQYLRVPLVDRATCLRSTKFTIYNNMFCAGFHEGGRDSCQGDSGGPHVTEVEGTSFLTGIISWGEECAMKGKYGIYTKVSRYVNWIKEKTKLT
Kallikrein-1, sequence (P06870 whole entry): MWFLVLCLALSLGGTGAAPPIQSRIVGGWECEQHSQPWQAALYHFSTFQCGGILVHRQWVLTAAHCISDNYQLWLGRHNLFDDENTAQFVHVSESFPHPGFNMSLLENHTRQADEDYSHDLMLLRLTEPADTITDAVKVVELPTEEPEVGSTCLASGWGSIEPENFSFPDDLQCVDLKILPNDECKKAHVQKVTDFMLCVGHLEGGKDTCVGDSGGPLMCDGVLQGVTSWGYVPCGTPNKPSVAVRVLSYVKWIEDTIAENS

Compound: COC(=O)Nc1ccc(-c2nc([C@H](CC(=O)N3CCN(C(C)=O)CC3)NC(=O)/C=C/c3cc(Cl)ccc3-n3cnnn3)[nH]c2Cl)cc1
- 2aPTT (Plasma [1]): 4.6 µM
- Ki (Coagulation factor XI [2]): 0.6 nM
- half-life [3]: 45 min
- solubility [4]: 3 µg/mL (≈ 4.4 µM)

Compound: O=C(/C=C/c1cc(Cl)ccc1-n1cnnn1)N[C@@H](Cc1ccccc1)c1nc(-c2ccc3c(c2)CCC(=O)N3)c(Cl)[nH]1
- 2aPTT (Plasma [1]): 60 µM
- Ki (Coagulation factor XI [2]): 19 nM
- half-life [3]: 48 min

Compound: CN1CCN(C(=O)C[C@H](NC(=O)/C=C/c2cc(Cl)ccc2-n2cnnn2)c2nc(-c3ccc4[nH]c(=O)cc(O)c4c3)c(Cl)[nH]2)CC1 [listing 1 of 2 here]
- Activity (Oryctolagus cuniculus [5]): Dose-dependent effect
- Activity (Oryctolagus cuniculus [6]): Dose-dependent effect
- Activity (Plasma [7]): inactive
- Activity (Plasma [8]): inactive

Compound: COC(=O)Nc1ccc(-c2nc([C@H](CC(=O)N3CCS(=O)(=O)CC3)NC(=O)/C=C/c3cc(Cl)ccc3-n3cnnn3)[nH]c2Cl)cc1
- 2aPTT (Plasma [1]): 3.6 µM
- Ki (Coagulation factor XI [2]): 0.3 nM
- half-life [3]: 154 min
- solubility [4]: 1 µg/mL (≈ 1.45 µM)

Compound: Cc1ccc(-n2cnnn2)c(CCC(=O)N[C@@H](Cc2ccccc2)c2nc(-c3ccc4[nH]c(=O)cc(O)c4c3)c(Cl)[nH]2)c1
- 2aPTT (Plasma [1]): 9.1 µM
- Ki (Coagulation factor XI [2]): 0.5 nM
- half-life [3]: 10 min

Compound: CN1CCN(C(=O)C[C@H](NC(=O)/C=C/c2cc(Cl)ccc2-n2cnnn2)c2nc(-c3ccc4[nH]c(=O)cc(O)c4c3)c(Cl)[nH]2)CC1.O=C(O)C(F)(F)F
- half-life [9]: 66 min

Compound: COC(=O)Nc1ccc(-c2nc([C@H](CC(=O)N3CCN(C)CC3)NC(=O)/C=C/c3cc(Cl)ccc3-n3cnnn3)[nH]c2Cl)cc1
- 2aPTT (Plasma [1]): 3.7 µM
- Ki (Coagulation factor XI [2]): 0.4 nM
- half-life [3]: 25 min
- solubility [4]: 44 µg/mL (≈ 67.3 µM)

Compound: CN1CCN(C(=O)C[C@H](NC(=O)/C=C/c2cc(Cl)ccc2-n2cnnn2)c2nc(-c3ccc4[nH]c(=O)cc(O)c4c3)c(Cl)[nH]2)CC1 [listing 2 of 2 here]
- fraction unbound [10]: 0.026
- Ki [11]: 0.58 nM
- Ki (Plasma kallikrein): 7 nM
- Ki [12]: > 1600 nM
- Activity (Oryctolagus cuniculus [13]): Non-toxic
- Ki (Coagulation factor VII): > 13300 nM
- fold change (FC) (Plasma [14]): 3.2
- EC1.5 (Plasma [15]): >20 µM
- EC1.5 (Plasma [16]): 0.3 µM
- Ki (Coagulation factor XII): > 20000 nM
- EC50 (Oryctolagus cuniculus [6]): 530 nM
- 2aPTT (Plasma [1]): 1 µM
- Ki (Coagulation factor XI [17]): 0.1 nM
- Ki (Coagulation factor XI [2]): 0.04 nM
- Ki (Coagulation factor IX): > 60000 nM
- Ki (Prothrombin): 7400 nM
- fraction unbound [18]: 0.07
- fraction unbound [19]: 0.08
- Ki [20]: 400 nM
- Ki (Kallikrein-1): > 30000 nM
- half-life [3]: > 200 min
- solubility [4]: 17 µg/mL (≈ 25.6 µM)
- EC1.5 (Plasma [21]): 0.3 µM
- EC1.5 (Plasma [22]): 1 µM
- fraction unbound [23]: 0.18
- Ki (Coagulation factor X): > 9000 nM
- fraction unbound [24]: 0.08
- Ki [25]: > 54000 nM
- Ki (Trypsin): 6200 nM
- Ki [26]: 29000 nM

Compound: COC(=O)Nc1ccc(-c2nc([C@H](CC(=O)N3CCOCC3)NC(=O)/C=C/c3cc(Cl)ccc3-n3cnnn3)[nH]c2Cl)cc1
- 2aPTT (Plasma [1]): 7.4 µM
- Ki (Coagulation factor XI [2]): 0.7 nM
- half-life [3]: 6.2 min
- solubility [4]: 1 µg/mL (≈ 1.56 µM)

Compound: COC(=O)Nc1ccc(-c2nc([C@H](Cc3ccccc3)NC(=O)/C=C/c3cc(Cl)ccc3-n3cnnn3)[nH]c2Cl)cc1
- 2aPTT (Plasma [1]): 19 µM
- Ki (Coagulation factor XI [2]): 3.7 nM
- half-life [3]: 46 min
- solubility [4]: < 1 µg/mL

Compound: O=C(CCc1cc(Cl)ccc1-n1cnnn1)N[C@@H](Cc1ccccc1)c1nc(-c2ccc3[nH]c(=O)cc(O)c3c2)c(Cl)[nH]1
- 2aPTT (Plasma [1]): 7.2 µM
- Ki (Coagulation factor XI [2]): 0.32 nM
- half-life [3]: 6.6 min

Compound: O=C(/C=C/c1cc(Cl)ccc1-n1cnnn1)N[C@@H](Cc1ccccc1)c1nc(-c2ccc3[nH]c(=O)cc(O)c3c2)c(Cl)[nH]1
- 2aPTT (Plasma [1]): 11 µM
- Ki (Coagulation factor XI [2]): 0.18 nM
- half-life [3]: 56 min

Compound: CN1CCN(C(=O)C[C@H](NC(=O)/C=C/c2cc(Cl)ccc2-n2cnnn2)c2nc(-c3ccc4[nH]c(=O)cc(O)c4c3)c(Cl)[nH]2)CC1.Cl
- half-life [27]: 114 min
- half-life [28]: 66 min
- half-life [29]: 66 min

Compound: Cc1ccc(-n2cnnn2)c(CCC(=O)N[C@@H](Cc2ccccc2)c2nc(-c3ccc4[nH]c(=O)ccc4c3)c(Cl)[nH]2)c1
- 2aPTT (Plasma [1]): 69 µM
- Ki (Coagulation factor XI [2]): 12 nM
- half-life [3]: 2.2 min
